High-throughput results as filed in PubChem.
Only some compounds are listed: those with a hit (about 1.7% of all), similar ones and a draw of the others.
M5 ag: human M5 muscarinic receptor agonists, primary screen, CHO-K1 cells, Fluo-8 calcium fluorescence; Muscarinic acetylcholine receptor M5 (Homo sapiens), P08912; actives 0.19% (n = 360,000); activation, % at 3 µM; CHO-K1 hM5 cells; 0% DMSO wells, 100% maximal acetylcholine response;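 active means activation above the run's mean over test compounds plus 3 SD, cut at about 23% in these data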;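 further: signal is peak over basal fluorescence ratio across the kinetic read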
Target sequence (P08912 whole entry, looked up): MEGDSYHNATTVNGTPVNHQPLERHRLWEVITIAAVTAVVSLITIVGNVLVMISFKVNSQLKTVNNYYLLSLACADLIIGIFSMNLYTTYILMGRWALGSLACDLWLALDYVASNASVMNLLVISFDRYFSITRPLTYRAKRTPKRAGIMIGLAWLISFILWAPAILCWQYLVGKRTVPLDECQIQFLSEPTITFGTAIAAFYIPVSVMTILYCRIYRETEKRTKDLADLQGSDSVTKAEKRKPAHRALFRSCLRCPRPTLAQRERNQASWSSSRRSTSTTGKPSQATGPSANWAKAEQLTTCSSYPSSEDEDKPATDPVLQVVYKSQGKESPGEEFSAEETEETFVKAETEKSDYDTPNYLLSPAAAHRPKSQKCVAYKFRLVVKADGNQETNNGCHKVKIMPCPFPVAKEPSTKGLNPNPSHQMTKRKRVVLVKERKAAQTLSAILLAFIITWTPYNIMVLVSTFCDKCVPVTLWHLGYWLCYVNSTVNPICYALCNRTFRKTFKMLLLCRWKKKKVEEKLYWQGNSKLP
CHRM5 antagonist: human M5 muscarinic receptor antagonists, primary screen, CHO cells, Fluo-8 calcium fluorescence; Muscarinic acetylcholine receptor M5 (Homo sapiens), P08912; actives 0.59% (n = 360,000); CHO-hM5 cells, ACh EC80; inhibition, % at 3 µM; AID 624040, 2012;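 active means inhibition above a per-plate cutoff, the mean of that plate's test compounds plus 3 SD, cut at about 27% in these data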;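 further: 0% = acetylcholine EC80 with DMSO and 100% = DMSO without agonist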
M1 PAM parental: nonselective calcium activators in parental CHO-K1 cells, primary screen, counter-screen for M1 PAM project, cell-based, Fluo-8 calcium fluorescence, full deck, 1536-well. ATP EC20; 0% at ATP EC20, 100% at ATP max. activation, % at 3 µM. actives 0.02% (n = 360,000). AID 602247, 2012;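 active means activation above the run cutoff, the mean activation of all test compounds plus 3 SD, cut at about 40% in these data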;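 further: peak over basal fluorescence ratio in a 140 s read after ATP addition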
CHO-K1 Ca antag: M1 antagonist counterscreen hit in parental CHO-K1 cells; ATP-induced calcium, Fluo-8 fluorescence; inhibition, % at 3 µM; actives 0.6% (n = 360,000); AID 602250;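 active means inhibition above a per-plate cutoff, the plate's mean sample inhibition plus 3 SD, cut at about 24% in these data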;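 further: 0% = DMSO plus EC80 ATP and 100% = DMSO alone without ATP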
CHRM5 PAM: human M5 muscarinic receptor positive allosteric modulators, primary screen, CHO-K1 cells, Fluo-8 calcium fluorescence; AID 624038, 2012; activation, % at 3 µM; CHO-K1 hM5, ACh EC20 PAM; 0% = ACh EC20, 100% = ACh EC100; Muscarinic acetylcholine receptor M5 (Homo sapiens), P08912; actives 0.3% (n = 360,000);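 active means activation above the run cutoff, the mean activation of all test compounds plus 3 SD, cut at about 18% in these data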
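System: CHO-K1 hM5 cells. Reagent: acetylcholine, EC20 level. Compound dosing: single dose, 3 µM nominal final test concentration. Timing: Post-acetylcholine fluorescence recording 140 s. Detection: Fluo-8 calcium fluorescence. Read-out: % activation, ACh-normalized. Benchmarks: ACh EC20 and EC100 wells. Repeats: singlicate, one well per test compound.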
M1 ag parental: counter-screen for M1 agonists: effect in parental CHO-K1 cells. Fluo-8 calcium fluorescence; scaled to maximal ATP response, vehicle zero. activation, % at 3 µM. actives 0.48% (n = 360,000); in the data active means activation above about 15%;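 further: untransfected CHO-K1 host cells lacking M1 receptor as counterscreen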
* = called active by the depositor.

`CC(Oc1ccc2c(-c3ccccc3)cc(=O)oc2c1)C(=O)NC(Cc1c[nH]c2ccc(O)cc12)C(=O)O` (stereo unspecified) gave M5 ag 0, CHRM5 antagonist 3, M1 PAM parental -15, CHO-K1 Ca antag 27*, CHRM5 PAM 1 and M1 ag parental 3.
`Cc1ccc(NC(=S)NNC(=O)CSc2nnc(-c3ccc(Cl)cc3)n2C2CCCCC2)cc1` gave M5 ag -1, CHRM5 antagonist -9, M1 PAM parental 21, CHO-K1 Ca antag -10, CHRM5 PAM 4 and M1 ag parental 0.
`CCn1c(=O)c2cc(C(=O)NCCN(C)C)sc2c2ccccc21` gave M5 ag -4, CHRM5 antagonist -11, M1 PAM parental -7, CHO-K1 Ca antag -5, CHRM5 PAM 19* and M1 ag parental 0.
Cc1ccc(NC(=S)c2nc3ccccc3[nH]2)c(C)c1 was read as M5 ag -4, CHRM5 antagonist 4, M1 PAM parental 16, CHO-K1 Ca antag 8, CHRM5 PAM -3 and M1 ag parental 6.
`O=C(Nc1ccc(F)cc1)Nc1ccccc1NS(=O)(=O)c1cccs1` gave M5 ag 11, CHRM5 antagonist 25, M1 PAM parental -9, CHO-K1 Ca antag 16, CHRM5 PAM -19 and M1 ag parental 13.
CCOC1=C2[C@@H](CN(S(=O)(=O)c3ccc(C)cc3)[C@H]2c2ccccc2Cl)[C@H]2C(=O)N(C(C)(C)C)C(=O)[C@H]2C1 was read as M5 ag 5, CHRM5 antagonist 9, M1 PAM parental 4, CHO-K1 Ca antag 27*, CHRM5 PAM 3 and M1 ag parental 0.
For C=CCC(NC(=O)c1ccc(C#N)cc1)C(=O)NCCC (stereo unspecified) the results were M5 ag 1, CHRM5 antagonist -2, M1 PAM parental 19, CHO-K1 Ca antag -9, CHRM5 PAM 19* and M1 ag parental 0.
Screening S=c1[nH]nc(CN2CCCCC2)n1Cc1ccccc1 returned M5 ag -18, CHRM5 antagonist 6, M1 PAM parental 9, CHO-K1 Ca antag -5, CHRM5 PAM -33 and M1 ag parental 0.
For CN(C)C(C)(C)C#CCCCCC#CC(C)(C)N(C)C the results were M5 ag -1, CHRM5 antagonist 7, M1 PAM parental 19, CHO-K1 Ca antag -10, CHRM5 PAM 0 and M1 ag parental 1.
`CCN(CC)CCNC(=O)c1ccc(NC(=O)c2cccc(S(=O)(=O)N3CCc4ccccc43)c2)cc1` gave M5 ag -8, CHRM5 antagonist 83*, M1 PAM parental 5, CHO-K1 Ca antag 8, CHRM5 PAM -31 and M1 ag parental 5.
`Cc1ccc(NS(=O)(=O)c2cc(OCC(N)=O)c(C)cc2Cl)cc1C` gave M5 ag 34*, CHRM5 antagonist -5, M1 PAM parental -4, CHO-K1 Ca antag 10, CHRM5 PAM 15 and M1 ag parental 1.
Screening CCOC(=O)Cn1nc(C)n(-c2ccc(Cl)cc2)c1=O returned M5 ag 0, CHRM5 antagonist 9, M1 PAM parental 17, CHO-K1 Ca antag -12, CHRM5 PAM 3 and M1 ag parental 0.
For CCN1CCN(C(C(=O)NC2CCCC2)c2ccc(Cl)cc2)CC1 (stereo unspecified) the results were M5 ag -2, CHRM5 antagonist 4, M1 PAM parental 9, CHO-K1 Ca antag 4, CHRM5 PAM -4 and M1 ag parental 0.
COc1ccc(NC2=NCC(=O)N2Cc2cccs2)cc1 was read as M5 ag 1, CHRM5 antagonist -16, M1 PAM parental 21, CHO-K1 Ca antag -13, CHRM5 PAM 21* and M1 ag parental 0.
For COc1ccc(/C=C/C(=O)Nc2ccc3nc4n(c(=O)c3c2)CCCC4)cc1 the results were M5 ag -1, CHRM5 antagonist 1, M1 PAM parental 15, CHO-K1 Ca antag -16, CHRM5 PAM -1 and M1 ag parental 1.
